Data from ChEMBL document CHEMBL3397016, “SAR-studies of γ-secretase modulators with PPARγ-agonistic and 5-lipoxygenase-inhibitory activity for Alzheimer's disease” (Bioorg Med Chem Lett, 2015).
Activity calls are given as the source filed them. The rule behind the calls is not given here.

Tests used:
[1] = target: T1, Presenilin-1 (Homo sapiens, UniProt P49768); assay: Inhibition of wild-type human presenilin-1 stably overexpressed in CHO cells co-expressing wild-type human amyloid precursor protein assessed as inhibition of amyloid beta 42 formation after 24 hrs by ELISA; format: cell-based
[2] = target: T1, Presenilin-1; assay: Activation of wild-type human presenilin-1 stably overexpressed in CHO cells co-expressing wild-type human amyloid precursor protein assessed as amyloid beta 38 formation after 24 hrs by ELISA; format: cell-based
[3] = target: T2, Polyunsaturated fatty acid 5-lipoxygenase (Homo sapiens, UniProt P09917); assay: Inhibition of 5-LO in human PMNL assessed as reduction in 5-LO product formation pre-incubated for 15 mins before addition of arachidonic acid substrate by HPLC analysis
T2 sequence (P09917 whole entry): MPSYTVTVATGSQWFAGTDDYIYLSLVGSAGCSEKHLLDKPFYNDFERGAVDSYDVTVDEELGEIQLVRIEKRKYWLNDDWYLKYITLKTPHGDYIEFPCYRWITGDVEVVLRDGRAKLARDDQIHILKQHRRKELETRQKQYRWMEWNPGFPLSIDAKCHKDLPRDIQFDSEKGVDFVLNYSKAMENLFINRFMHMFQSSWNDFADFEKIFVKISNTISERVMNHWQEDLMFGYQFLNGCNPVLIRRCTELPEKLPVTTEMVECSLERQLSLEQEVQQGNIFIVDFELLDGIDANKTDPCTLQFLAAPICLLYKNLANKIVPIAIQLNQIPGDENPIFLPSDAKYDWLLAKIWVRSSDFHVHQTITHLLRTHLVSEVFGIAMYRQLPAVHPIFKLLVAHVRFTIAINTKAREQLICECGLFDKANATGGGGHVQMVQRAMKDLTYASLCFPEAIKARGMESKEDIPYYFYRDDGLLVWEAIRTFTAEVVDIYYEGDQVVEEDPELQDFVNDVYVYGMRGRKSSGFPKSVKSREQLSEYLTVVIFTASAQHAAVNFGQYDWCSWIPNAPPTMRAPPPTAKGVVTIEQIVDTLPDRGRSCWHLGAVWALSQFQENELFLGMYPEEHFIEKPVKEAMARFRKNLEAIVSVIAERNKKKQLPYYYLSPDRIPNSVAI

[4] = target: T3, Prostaglandin G/H synthase 1 (Ovis aries) (UniProt P05979); assay: Inhibition of ovine COX1-mediated 12-HHT formation assessed as remaining activity at 10 uM preincubated for 5 mins before arachidonic acid addition by HPLC analysis
T3 sequence (whole entry): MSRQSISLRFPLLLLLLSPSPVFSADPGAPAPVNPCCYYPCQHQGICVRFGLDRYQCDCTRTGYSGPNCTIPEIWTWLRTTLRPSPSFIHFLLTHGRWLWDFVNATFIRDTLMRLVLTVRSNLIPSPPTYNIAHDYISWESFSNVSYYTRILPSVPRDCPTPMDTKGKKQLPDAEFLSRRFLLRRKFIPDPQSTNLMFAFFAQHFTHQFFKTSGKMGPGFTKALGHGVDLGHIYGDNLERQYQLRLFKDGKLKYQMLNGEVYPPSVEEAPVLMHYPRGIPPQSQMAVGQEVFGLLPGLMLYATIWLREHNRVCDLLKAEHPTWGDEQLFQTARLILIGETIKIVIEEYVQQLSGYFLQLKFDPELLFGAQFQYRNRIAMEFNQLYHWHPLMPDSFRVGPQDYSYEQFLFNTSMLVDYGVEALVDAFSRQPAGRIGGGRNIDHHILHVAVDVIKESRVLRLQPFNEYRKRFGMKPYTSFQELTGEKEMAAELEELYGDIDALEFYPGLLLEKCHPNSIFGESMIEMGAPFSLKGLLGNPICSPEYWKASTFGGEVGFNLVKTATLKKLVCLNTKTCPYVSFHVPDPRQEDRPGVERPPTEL
Procedure, shortened: (§1)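 Cell-free enzyme assays. Data given either as IC50 or as remaining enzyme activity at 10 µM test concentration.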

[5] = target: T4, Prostaglandin G/H synthase 2 (Homo sapiens) (UniProt P35354); assay: Inhibition of human recombinant COX2-mediated 12-HHT formation assessed as remaining activity at 10 uM preincubated for 5 mins before arachidonic acid addition by HPLC analysis; procedure, shortened: as §1
T4 sequence (whole entry): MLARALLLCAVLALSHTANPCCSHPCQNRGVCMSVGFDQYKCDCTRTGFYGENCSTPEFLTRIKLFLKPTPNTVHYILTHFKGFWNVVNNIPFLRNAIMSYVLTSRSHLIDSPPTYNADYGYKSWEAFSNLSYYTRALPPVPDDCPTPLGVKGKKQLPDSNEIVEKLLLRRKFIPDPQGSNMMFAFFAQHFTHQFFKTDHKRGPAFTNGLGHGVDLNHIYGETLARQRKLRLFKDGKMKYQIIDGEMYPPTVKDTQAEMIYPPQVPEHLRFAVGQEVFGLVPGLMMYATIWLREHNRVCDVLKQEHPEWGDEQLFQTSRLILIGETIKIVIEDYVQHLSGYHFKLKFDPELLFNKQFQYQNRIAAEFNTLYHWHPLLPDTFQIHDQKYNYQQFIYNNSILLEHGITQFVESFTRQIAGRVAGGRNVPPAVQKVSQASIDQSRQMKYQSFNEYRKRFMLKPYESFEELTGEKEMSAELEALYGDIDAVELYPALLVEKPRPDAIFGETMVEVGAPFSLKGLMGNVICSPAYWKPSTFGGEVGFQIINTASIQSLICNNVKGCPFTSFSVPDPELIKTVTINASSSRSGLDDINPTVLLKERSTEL

[6] = target: Neurogenic locus notch homolog protein 1 (Homo sapiens, UniProt P46531); assay: Inhibition of NOTCH-1 signaling (unknown origin) expressed in CHO cells at 5 to 50 uM after 24 hrs by dual luciferase reporter gene assay; format: cell-based
Procedure, shortened: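 Dual luciferase Notch reporter read-out in CHO cells. Test compounds were run at 5–50 µM. The γ-secretase inhibitor LY-411575 was run at 0.5 µM as the reference treatment.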

[7] = Cytotoxicity against CHO cells assessed as cell viability up to 30 uM after 24 hrs by alamar blue assay; format: cell-based, Cricetulus griseus; details: chinese hamster, read-out: Activity
[8] = target: T5, Prostaglandin E synthase (Homo sapiens, UniProt O14684); assay: Inhibition of mPGES-1-mediated PGE2 formation in interleukin-1beta-stimulated human A549 microsomal membranes preincubated for 15 mins before PGH2 addition by RP-HPLC analysis
T5 sequence (O14684 whole entry): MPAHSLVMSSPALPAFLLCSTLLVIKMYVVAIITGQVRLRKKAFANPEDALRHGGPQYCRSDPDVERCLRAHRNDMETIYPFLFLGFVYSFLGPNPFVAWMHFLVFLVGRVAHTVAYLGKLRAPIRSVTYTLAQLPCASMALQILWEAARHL

[9] = target: T6, Prostaglandin G/H synthase 1 (Ovis aries, UniProt P05979); assay: Inhibition of ovine COX1-mediated 12-HHT formation preincubated for 5 mins before arachidonic acid addition by HPLC analysis; procedure, shortened: as §1
T6 sequence (P05979 whole entry): T3 sequence (whole entry)

[10] = target: T7, Prostaglandin G/H synthase 2 (Homo sapiens, UniProt P35354); assay: Inhibition of human recombinant COX2-mediated 12-HHT formation preincubated for 5 mins before arachidonic acid addition by HPLC analysis; procedure, shortened: as §1
T7 sequence (P35354 whole entry): T4 sequence (whole entry)

[11] = target: T8, Peroxisome proliferator-activated receptor gamma (Homo sapiens) (UniProt P37231); assay: Activation of human PPARgamma ligand binding domain expressed in COS7 cells at 10 uM by dual luciferase reporter gene assay; format: cell-based; details: COS-7
T8 sequence (whole entry): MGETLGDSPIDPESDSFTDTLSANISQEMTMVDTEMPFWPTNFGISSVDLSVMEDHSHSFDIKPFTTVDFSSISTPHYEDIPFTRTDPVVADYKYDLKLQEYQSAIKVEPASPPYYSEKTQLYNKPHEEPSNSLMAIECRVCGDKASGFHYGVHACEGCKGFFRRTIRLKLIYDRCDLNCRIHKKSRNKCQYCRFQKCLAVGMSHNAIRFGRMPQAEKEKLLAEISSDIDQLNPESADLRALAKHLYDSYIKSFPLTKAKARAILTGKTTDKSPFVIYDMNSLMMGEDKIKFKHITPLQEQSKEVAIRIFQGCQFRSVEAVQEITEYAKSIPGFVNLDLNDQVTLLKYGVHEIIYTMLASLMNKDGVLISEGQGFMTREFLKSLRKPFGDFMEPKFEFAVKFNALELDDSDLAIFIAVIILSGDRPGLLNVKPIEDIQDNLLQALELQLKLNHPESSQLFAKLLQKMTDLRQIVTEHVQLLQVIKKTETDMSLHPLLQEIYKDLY

[12] = target: T9, Peroxisome proliferator-activated receptor gamma (Homo sapiens, UniProt P37231); assay: Activation of human PPARgamma ligand binding domain expressed in COS7 cells by dual luciferase reporter gene assay; format: cell-based, COS-7
T9 sequence (P37231 whole entry): T8 sequence (whole entry)

[13] = target: T8, Peroxisome proliferator-activated receptor gamma (Homo sapiens); assay: Activation of human PPARgamma ligand binding domain expressed in COS7 cells by dual luciferase reporter gene assay relative to 1 uM pioglitazone; format: cell-based; details: COS-7

Neurogenic locus notch homolog protein 1, sequence (P46531 whole entry): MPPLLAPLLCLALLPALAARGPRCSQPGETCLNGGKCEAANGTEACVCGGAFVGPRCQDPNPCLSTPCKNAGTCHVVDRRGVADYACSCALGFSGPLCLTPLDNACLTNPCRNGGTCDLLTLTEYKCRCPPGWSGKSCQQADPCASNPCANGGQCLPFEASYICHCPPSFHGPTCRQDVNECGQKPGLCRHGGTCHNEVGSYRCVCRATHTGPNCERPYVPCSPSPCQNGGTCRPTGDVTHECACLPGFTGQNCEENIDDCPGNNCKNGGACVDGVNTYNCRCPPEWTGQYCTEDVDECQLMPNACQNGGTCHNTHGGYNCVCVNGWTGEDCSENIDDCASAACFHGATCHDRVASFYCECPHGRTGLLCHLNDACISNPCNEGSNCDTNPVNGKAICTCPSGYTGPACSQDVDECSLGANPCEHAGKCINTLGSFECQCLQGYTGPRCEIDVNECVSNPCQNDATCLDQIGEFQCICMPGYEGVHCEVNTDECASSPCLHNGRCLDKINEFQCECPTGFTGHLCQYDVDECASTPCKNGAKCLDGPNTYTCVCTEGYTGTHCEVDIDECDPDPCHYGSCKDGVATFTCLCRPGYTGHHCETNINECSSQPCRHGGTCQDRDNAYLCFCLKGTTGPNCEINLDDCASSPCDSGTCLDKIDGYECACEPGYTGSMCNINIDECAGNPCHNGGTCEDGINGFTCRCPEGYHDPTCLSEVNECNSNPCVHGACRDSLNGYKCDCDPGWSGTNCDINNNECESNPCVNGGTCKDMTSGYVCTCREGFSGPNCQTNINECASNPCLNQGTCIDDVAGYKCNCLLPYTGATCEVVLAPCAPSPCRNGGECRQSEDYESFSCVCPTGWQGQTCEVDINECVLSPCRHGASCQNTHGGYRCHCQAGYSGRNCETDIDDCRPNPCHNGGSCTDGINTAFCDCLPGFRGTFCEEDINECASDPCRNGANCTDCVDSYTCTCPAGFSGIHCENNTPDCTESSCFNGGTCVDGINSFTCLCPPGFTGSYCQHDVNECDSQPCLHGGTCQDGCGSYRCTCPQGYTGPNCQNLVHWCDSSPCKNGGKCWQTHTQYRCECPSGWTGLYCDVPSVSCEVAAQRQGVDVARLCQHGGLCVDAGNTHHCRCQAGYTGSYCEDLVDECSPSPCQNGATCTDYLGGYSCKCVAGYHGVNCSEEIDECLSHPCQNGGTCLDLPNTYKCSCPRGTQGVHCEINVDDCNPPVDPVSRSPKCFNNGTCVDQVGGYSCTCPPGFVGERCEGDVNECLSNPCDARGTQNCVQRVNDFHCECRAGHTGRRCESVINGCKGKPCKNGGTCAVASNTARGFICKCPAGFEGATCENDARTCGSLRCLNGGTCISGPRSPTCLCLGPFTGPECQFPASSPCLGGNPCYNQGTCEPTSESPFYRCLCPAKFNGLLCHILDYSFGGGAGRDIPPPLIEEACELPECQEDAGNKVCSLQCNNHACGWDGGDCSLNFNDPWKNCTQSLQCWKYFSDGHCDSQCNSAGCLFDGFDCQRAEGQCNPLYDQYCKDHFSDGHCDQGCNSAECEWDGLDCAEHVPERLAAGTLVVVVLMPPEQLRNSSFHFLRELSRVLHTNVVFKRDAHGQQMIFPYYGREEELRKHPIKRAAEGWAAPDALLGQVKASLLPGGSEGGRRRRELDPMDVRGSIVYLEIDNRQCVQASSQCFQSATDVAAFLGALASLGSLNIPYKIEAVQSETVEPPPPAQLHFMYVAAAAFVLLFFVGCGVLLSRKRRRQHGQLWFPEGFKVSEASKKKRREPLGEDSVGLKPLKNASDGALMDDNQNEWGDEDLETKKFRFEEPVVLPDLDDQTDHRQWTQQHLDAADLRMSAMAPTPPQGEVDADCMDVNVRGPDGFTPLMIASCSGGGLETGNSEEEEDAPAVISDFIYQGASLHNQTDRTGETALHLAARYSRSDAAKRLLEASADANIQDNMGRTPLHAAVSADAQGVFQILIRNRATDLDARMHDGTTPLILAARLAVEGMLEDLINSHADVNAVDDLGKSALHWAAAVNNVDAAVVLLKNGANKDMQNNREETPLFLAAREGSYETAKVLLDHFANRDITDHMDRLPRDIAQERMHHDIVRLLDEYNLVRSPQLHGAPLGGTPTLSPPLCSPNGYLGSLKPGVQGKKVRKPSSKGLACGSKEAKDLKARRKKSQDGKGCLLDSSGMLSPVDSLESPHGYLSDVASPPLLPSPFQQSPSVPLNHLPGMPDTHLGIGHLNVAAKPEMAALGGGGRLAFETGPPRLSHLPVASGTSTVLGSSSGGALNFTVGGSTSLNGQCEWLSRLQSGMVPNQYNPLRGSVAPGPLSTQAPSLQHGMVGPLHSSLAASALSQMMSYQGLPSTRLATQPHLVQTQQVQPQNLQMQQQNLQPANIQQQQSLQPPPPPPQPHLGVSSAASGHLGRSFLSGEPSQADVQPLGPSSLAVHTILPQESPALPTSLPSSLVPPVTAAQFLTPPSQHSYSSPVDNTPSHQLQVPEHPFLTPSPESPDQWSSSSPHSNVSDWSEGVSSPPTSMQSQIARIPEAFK

SMILES | IC50 [1] [µM] | EC50 [2] [µM] | IC50 ([3]; read-out: IC50) [µM] | Activity [4] [%] | Activity [5] [%] | inhibition (INH) [6] | viability at 24 h [7] [%] | IC50 [8] [µM] | IC50 [9] [µM] | IC50 [10] [µM] | Activity [11] [%] | EC50 ([12]; read-out: EC50) [µM] | max activation [13] | EC50 ([12]; cos-7) | IC50 [3]
CCCC/C(=C\c1cc(OCc2ccc3nc(C(F)(F)F)cc(OC)c3c2)ccc1OCc1ccc(C(F)(F)F)cc1)C(=O)O | 0.63 | 1.17 | 0.2 | 69 | 84.2 | Not Active | > 50 | 3 | > 10 | > 10 | 17 | – | – | – | –
CCCC/C(=C\c1cc(OC/C=C/c2ccccc2)ccc1OCc1ccc(C(F)(F)F)cc1)C(=O)O | 4.1 | 2.5 | 0.75 | 69.5 | 77.7 | – | – | 5 | > 10 | > 10 | – | 12.9 | 56% | – | –
CCCC/C(=C\c1cc(-c2ccccc2)ccc1OCc1ccc(C(F)(F)F)cc1)C(=O)O | 11.9 | 12 | 5.7 | – | – | – | – | – | – | – | 26 | – | – | – | –
CCCC/C(=C\c1cc(OCc2csc(-c3ccc(C(F)(F)F)cc3)n2)ccc1OCc1ccc(C(F)(F)F)cc1)C(=O)O | 2.3 | 10.7 | 0.9 | 73.5 | 84.4 | – | – | > 10 | > 10 | > 10 | – | – | inactive | Not Active | –
CCCC/C(=C\c1cc(OCc2cc(C(F)(F)F)cc(C(F)(F)F)c2)ccc1OCc1ccc(C(F)(F)F)cc1)C(=O)O | 0.79 | 1 | 0.3 | 62.4 | 77.3 | – | > 50 | > 10 | > 10 | > 10 | – | 4.64 | 103% | – | –
CCCC/C(=C\c1cc(OCc2ccc(OCCN3CCOCC3)cc2)ccc1OCc1ccc(C(F)(F)F)cc1)C(=O)O | 2.2 | 0.97 | 0.9 | 91.3 | 95 | – | – | 8.7 | > 10 | > 10 | – | 3.77 | 66% | – | –
CCCC/C(=C\c1cc(OCC(c2ccccc2)c2ccccc2)ccc1OCc1ccc(C(F)(F)F)cc1)C(=O)O | 11.4 | 11.2 | 0.25 | 61.1 | 79.5 | – | – | > 10 | > 10 | > 10 | – | 1.26 | 97% | – | –
CCCC/C(=C\c1cc(OCc2ccc(Cl)c(Cl)c2)ccc1OCc1ccc(C(F)(F)F)cc1)C(=O)O | 2 | 3.2 | 0.3 | 59.4 | 73.3 | – | – | 1.6 | > 10 | > 10 | – | 2.11 | 56% | – | –
CCCC/C(=C\c1cc(O)ccc1OCc1ccc(C(F)(F)F)cc1)C(=O)O | > 40 | > 40 | – | – | – | – | – | – | – | – | 48 | – | – | – | Not Active
CCCC/C(=C\c1cc(OCc2ccccc2)ccc1OCc1ccc(C(F)(F)F)cc1)C(=O)O | 19.3 | 14.1 | 0.55 | 86.6 | 84.8 | – | – | 5.6 | > 10 | > 10 | – | 11.7 | 108% | – | –
CCCC/C(=C\c1cc(OCc2ccc(C(F)(F)F)cc2)ccc1OCc1ccc(C(F)(F)F)cc1)C(=O)O | 1.2 | 1.1 | – | – | – | – | – | > 10 | > 10 | > 10 | – | – | – | – | –
CCCC/C(=C\c1cc(OCc2ccc(F)cc2)ccc1OCc1ccc(C(F)(F)F)cc1)C(=O)O | 7 | 13.8 | 0.5 | 78.4 | 84.2 | – | – | 4.9 | > 10 | > 10 | – | 5.17 | 76% | – | –
CCCC/C(=C\c1cc(OCc2ccc(Oc3ccccn3)cc2)ccc1OCc1ccc(C(F)(F)F)cc1)C(=O)O | 5 | 4.5 | 0.2 | 75.7 | 91.1 | – | – | 10 | > 10 | > 10 | – | – | – | Not Active | –
CCCC/C(=C\c1cc(OCC2CCC(C(F)(F)F)CC2)ccc1OCc1ccc(C(F)(F)F)cc1)C(=O)O (stereo unspecified) | 1 | 1.1 | 1.7 | 58 | 75.3 | Not Active | > 50 | 2.5 | > 10 | > 10 | – | 2.16 | 158% | – | –
